Experimental data from ChEMBL document CHEMBL1154907, “Synthesis and preclinical evaluations of 2-(2-fluorophenyl)-6,7-methylenedioxyquinolin-4-one monosodium phosphate (CHM-1-P-Na) as a potent antitumor agent” (J Med Chem, 2010).
Calls of active or inactive are those of the source. The rule behind the calls is not given here.

What was measured:
[1] = test system: MKN-45; assay: Growth inhibition of human MKN45 cells by SRB assay; assay type: functional
Outline: (§1)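 Human cancer cell panel; five concentrations from 10^-4 to 10^-8 M; growth measured by sulforhodamine B colorimetric method; GI50, TGI and LC50 derived from computer-analysed dose-response curves.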

[2] = test system: OVCAR-8; assay: Growth inhibition of human OVCAR8 cells by SRB assay; assay type: functional; outline: as §1
[3] = target: Pepsin A (Sus scrofa) (UniProt P00791); assay: Inhibition of pig pepsin at 10 uM by enzyme assay
Chain of Pepsin A (Sus scrofa) (P00791 60-385 limits assumed): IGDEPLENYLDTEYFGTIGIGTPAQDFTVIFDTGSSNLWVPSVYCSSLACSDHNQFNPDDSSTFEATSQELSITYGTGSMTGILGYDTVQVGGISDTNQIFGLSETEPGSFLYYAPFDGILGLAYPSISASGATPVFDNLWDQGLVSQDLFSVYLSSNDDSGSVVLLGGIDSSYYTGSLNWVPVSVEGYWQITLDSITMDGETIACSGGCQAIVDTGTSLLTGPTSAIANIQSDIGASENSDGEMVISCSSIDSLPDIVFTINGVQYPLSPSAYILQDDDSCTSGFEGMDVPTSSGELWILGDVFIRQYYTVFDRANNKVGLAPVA
Outline: (§2)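 Commercial spectrum screen of enzyme assays under standard protocols; percent inhibition tested at 10 μM; IC50 determined for targets showing significant inhibition at that concentration; SEM given where multiple independent determinations.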

[4] = test system: SK-OV-3; assay: Cell cycle arrest in human SKOV3 cells assessed as accumulation of cells with G2/M DNA at 10 uM after 36 hrs by propidium iodide-based flow cytometry; assay type: functional
Outline: (§3)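 SKOV-3 cells (DMEM/F-12, 10% fetal calf serum) treated with 10 μM for 6, 12, 24, 36 or 48 h; trypsinized, PBS-washed, fixed in 70% ice-cold ethanol overnight at -20 °C, RNase A treated, propidium iodide stained; DNA content by flow cytometry, phase percentages and hypodiploid fraction scored.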

[5] = test system: St-4; assay: Growth inhibition of human St-4 cells by SRB assay; assay type: functional
Outline: (§4)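 Cancer cell panel; growth measured by sulforhodamine B colorimetric method across five concentrations from 10^-4 to 10^-8 M; GI50, TGI and LC50 derived from computer-analysed dose-response curves.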

[6] = test system: HT-29; assay: Growth inhibition of human HT-29 cells by SRB assay; assay type: functional; outline: as §1
[7] = test system: SK-OV-3; assay: Induction of mitotic arrest in human SKOV3 cells assessed as increase in securin expression at 10 uM after 24 hrs by Western blot; assay type: functional, cell-based
Outline: (§5)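 SKOV-3 cells in DMEM/F-12 with 10% fetal calf serum, treated with 10 μM or vehicle (DMSO). Lysates, 50 μg protein, resolved by SDS-PAGE, transferred to PVDF, probed for cyclin B1 or securin with β-actin loading control; ECL detection, bands quantified by phosphorimaging; at least three separate experiments.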

[8] = test system: MKN-7; assay: Growth inhibition of human MKN7 cells by SRB assay; assay type: functional; outline: as §1
[9] = Mean residence time in CD1 mouse at 10 mg/kg, ip; assay type: ADME, organism-based; parameters: dose 10 mg/kg, route intraperitoneal; conditions: in vivo
Outline: (§6)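 Male CD-1 (Crl.) mice, 22-24 g, single 10 mg/kg ip bolus of parent drug in cremophor/DMSO/saline (20/5/75, v/v; 2 mg/mL, 5 mL/kg). Blood sampled at 0, 5, 15, 30 min, 1, 1.5, 2, 4, 6, 9, 24, 27 h, three mice per time point. Plasma extracted with acetonitrile, analysed by LC-MS/MS. Parameters calculated from mean plasma concentrations.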

[10] = target: Cathepsin D (Homo sapiens) (UniProt P07339); assay: Inhibition of human cathepsin D at 10 uM by enzyme assay; outline: as §2
Chain of Cathepsin D (Homo sapiens) (P07339 65-162 limits assumed): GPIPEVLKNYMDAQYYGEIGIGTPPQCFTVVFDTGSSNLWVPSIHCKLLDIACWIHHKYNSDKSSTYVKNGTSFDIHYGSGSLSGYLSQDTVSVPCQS
Chain of Cathepsin D (Homo sapiens) (P07339 169-412 limits assumed): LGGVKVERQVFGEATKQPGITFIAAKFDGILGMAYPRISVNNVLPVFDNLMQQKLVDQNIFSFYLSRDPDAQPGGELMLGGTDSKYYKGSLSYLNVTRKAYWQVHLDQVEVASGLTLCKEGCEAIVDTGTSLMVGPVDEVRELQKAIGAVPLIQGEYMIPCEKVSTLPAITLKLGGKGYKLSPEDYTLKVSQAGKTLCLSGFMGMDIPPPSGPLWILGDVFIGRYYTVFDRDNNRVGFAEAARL

[11] = test system: SK-OV-3; assay: Cell cycle arrest in human SKOV3 cells assessed as increase in accumulation at G2/M phase at 10 uM after 36 hrs by propidium iodide-based flow cytometry; assay type: functional; outline: as §3
[12] = test system: SF-539; assay: Growth inhibition of human SF539 cells by SRB assay; assay type: functional; outline: as §4
[13] = test system: SNB-78; assay: Growth inhibition of human SNB78 cells by SRB assay; assay type: functional; outline: as §4
[14] = test system: SNB-75; assay: Growth inhibition of human SNB75 cells by SRB assay; assay type: functional; outline: as §4
[15] = test system: OVCAR-3; assay: Antitumor activity against human OVCAR-3 cells xenografted in nude mouse assessed as increase in lifespan of organism at 200 mg/kg, ip administered in Q7D x 3 schedule relative to control; assay type: functional; conditions: route intraperitoneal
[16] = target: Cathepsin E (Homo sapiens) (UniProt P14091); assay: Inhibition of human cathepsin E at 10 uM by enzyme assay; outline: as §2
Chain of Cathepsin E (Homo sapiens) (P14091 whole entry): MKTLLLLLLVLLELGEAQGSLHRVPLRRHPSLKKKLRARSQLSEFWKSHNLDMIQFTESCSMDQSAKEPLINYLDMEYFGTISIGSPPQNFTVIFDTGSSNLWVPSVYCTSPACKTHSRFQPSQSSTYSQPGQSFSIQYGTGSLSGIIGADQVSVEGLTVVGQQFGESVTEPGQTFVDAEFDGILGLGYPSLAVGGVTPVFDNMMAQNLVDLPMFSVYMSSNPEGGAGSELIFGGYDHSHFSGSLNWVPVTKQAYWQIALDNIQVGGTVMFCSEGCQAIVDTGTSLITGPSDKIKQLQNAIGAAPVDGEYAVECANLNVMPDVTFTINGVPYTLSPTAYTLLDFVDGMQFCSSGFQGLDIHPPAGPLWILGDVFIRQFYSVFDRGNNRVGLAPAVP

[17] = test system: NCI-H522; assay: Growth inhibition of human NCI-H522 cells by SRB assay; assay type: functional; outline: as §1
[18] = Tmax in CD1 mouse at 10 mg/kg, ip; assay type: ADME, organism-based; parameters: dose 10 mg/kg, route intraperitoneal; conditions: in vivo; outline: as §6
[19] = target: Mitogen-activated protein kinase 10 (Homo sapiens) (UniProt P53779); assay: Inhibition of human JNK3 at 10 uM by enzyme assay; outline: as §2
Chain of Mitogen-activated protein kinase 10 (Homo sapiens) (P53779 whole entry): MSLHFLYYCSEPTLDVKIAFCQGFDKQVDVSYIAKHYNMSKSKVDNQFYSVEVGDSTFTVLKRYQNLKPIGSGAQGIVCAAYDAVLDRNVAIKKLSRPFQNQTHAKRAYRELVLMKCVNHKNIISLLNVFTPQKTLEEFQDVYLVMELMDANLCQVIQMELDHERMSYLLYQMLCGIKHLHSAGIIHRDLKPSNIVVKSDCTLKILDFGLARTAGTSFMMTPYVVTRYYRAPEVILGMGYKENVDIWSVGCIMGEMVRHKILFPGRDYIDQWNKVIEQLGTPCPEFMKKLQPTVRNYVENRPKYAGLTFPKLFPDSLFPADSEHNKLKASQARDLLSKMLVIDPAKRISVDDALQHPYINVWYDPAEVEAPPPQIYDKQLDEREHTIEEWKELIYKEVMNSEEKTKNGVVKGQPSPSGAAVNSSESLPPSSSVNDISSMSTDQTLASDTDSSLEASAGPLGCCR

[20] = Cmax in CD1 mouse at 10 mg/kg, ip; assay type: ADME, organism-based; parameters: dose 10 mg/kg, route intraperitoneal; conditions: in vivo
Outline: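 Male CD-1 (Crl.) mice (22-24 g), single 10 mg/kg dose. Prodrug in 9% NaHCO3/water (1 mg/mL) given iv by tail vein or po by gavage after 4 h fast; parent given ip in cremophor/DMSO/saline 20/5/75 (2 mg/mL). Plasma sampled to 27 h, three mice per time point, acetonitrile precipitation, LC-MS/MS (ESI positive); parameters from mean plasma concentrations.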

[21] = Growth inhibition of human HBC5 cells by SRB assay; assay type: functional; outline: as §1
[22] = test system: HCT-116; assay: Growth inhibition of human HCT116 cells by SRB assay; assay type: functional; outline: as §1
[23] = Toxicity in ip dosed nude mouse assessed as maximum tolerated dose; assay type: organism-based; conditions: in vivo
[24] = test system: SF-295; assay: Growth inhibition of human SF295 cells by SRB assay; assay type: functional; outline: as §4
[25] = test system: OVCAR-4; assay: Growth inhibition of human OVCAR4 cells by SRB assay; assay type: functional; outline: as §1
[26] = test system: SK-OV-3; assay: Growth inhibition of human SKOV3 cells by SRB assay; assay type: functional; outline: as §4
[27] = test system: MKN-28; assay: Growth inhibition of human MKN28 cells by SRB assay; assay type: functional; outline: as §1
[28] = target: Glutamate decarboxylase (Clostridium perfringens (strain 13 / Type A)) (UniProt Q8XIQ6); assay: Inhibition of Clostridium perfringens glutamate decarboxylase at 10 uM by enzyme assay
Outline: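 Single-concentration screen at 10 μM in a contract enzyme assay panel run under standard protocols. Read-out is percent inhibition of the enzyme.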

[29] = Growth inhibition of human MKN1 cells by SRB assay; assay type: functional, MKN-1; outline: as §1
[30] = test system: SK-OV-3; assay: Induction of mitotic arrest in human SKOV3 cells assessed as increase in cyclin B1 expression at 10 uM after 24 hrs by Western blot; assay type: functional, cell-based; outline: as §5
[31] = read-out: pLC50 (the source's name) (converted)

O=c1cc(-c2ccccc2F)[nH]c2cc3c(cc12)OCO3 showed a GI50 ([1]; MKN-45) of 57.5 nM, a CC50 ([1]; MKN-45, read-out: pLC50 (converted)) of over 100000 nM and a TGI ([1]; MKN-45, read-out: pTGI) of over 100000 nM. It also gave a GI50 ([2]; OVCAR-8) of 162 nM, a CC50 ([2]; OVCAR-8, read-out: pLC50 (converted)) of over 100000 nM and a TGI ([2]; OVCAR-8, read-out: pTGI (converted)) of 794 nM. The inhibition [3] was 85%, the Activity [4] was “Active” and the GI50 ([5]; St-4) was 6610 nM. The CC50 ([5]; St-4, read-out: pLC50 (converted)) was over 100000 nM, the TGI ([5]; St-4, read-out: pTGI (converted)) was 93300 nM and the GI50 ([6]; HT-29) was 309 nM. For the same compound, the CC50 ([6]; HT-29, read-out: pLC50 (converted)) was over 100000 nM, the TGI ([6]; HT-29, read-out: pTGI (converted)) was 1200 nM and the Activity [7] was “Active”. For the same compound, the GI50 ([8]; MKN-7) was 45.7 nM, the CC50 ([8]; MKN-7, read-out: pLC50 (converted)) was over 100000 nM and the TGI ([8]; MKN-7, read-out: pTGI) was over 100000 nM. The MRT [9] was 7.3 h, the inhibition [10] was 27% and the Activity [11] was “Active”. The GI50 [12] was 120 nM, the CC50 [12, 31] was 89100 nM and the TGI ([12]; read-out: pTGI (converted)) was 501 nM. It also gave a GI50 ([13]; SNB-78) of 219 nM, a CC50 ([13]; SNB-78, read-out: pLC50 (converted)) of over 100000 nM and a TGI ([13]; SNB-78, read-out: pTGI (converted)) of 12000 nM. For the same compound, the GI50 ([14]; SNB-75) was 20000 nM, the CC50 ([14]; SNB-75, read-out: pLC50 (converted)) was over 100000 nM and the TGI ([14]; SNB-75, read-out: pTGI) was over 100000 nM. For the same compound, the Activity [15] was 124%, the inhibition [16] was 12% and the GI50 ([17]; NCI-H522) was 60.3 nM. For the same compound, the CC50 ([17]; NCI-H522, read-out: pLC50 (converted)) was over 100000 nM, the TGI ([17]; NCI-H522, read-out: pTGI (converted)) was 562 nM and the Tmax [18] was 0.3 h. For the same compound, the inhibition [19] was 55%, the Cmax [20] was 155 ng/mL and the GI50 ([21]; HBC5) was 776 nM. It also gave a CC50 ([21]; HBC5, read-out: pLC50 (converted)) of over 100000 nM, a TGI ([21]; HBC5, read-out: pTGI) of over 100000 nM and a GI50 ([22]; HCT-116) of 64.6 nM. It also gave a CC50 ([22]; HCT-116, read-out: pLC50 (converted)) of over 100000 nM, a TGI ([22]; HCT-116, read-out: pTGI) of over 100000 nM and an MTD [23] of 200 mg/kg. It also gave a GI50 ([24]; SF-295) of 115 nM, a CC50 ([24]; SF-295, read-out: pLC50 (converted)) of over 100000 nM and a TGI ([24]; SF-295, read-out: pTGI (converted)) of 52500 nM. It also gave a GI50 [25] of 28.2 nM, a CC50 [25, 31] of 513 nM and a TGI ([25]; read-out: pTGI (converted)) of 64.6 nM. The GI50 [26] was 85.1 nM, the CC50 [26, 31] was 63100 nM and the TGI ([26]; read-out: pTGI (converted)) was 501 nM. The GI50 ([27]; MKN-28) was 112 nM, the CC50 ([27]; MKN-28, read-out: pLC50 (converted)) was over 100000 nM and the TGI ([27]; MKN-28, read-out: pTGI (converted)) was 17800 nM. It also gave an inhibition [28] of 66%, a GI50 ([29]; MKN-1) of 77.6 nM and a CC50 ([29]; MKN-1, read-out: pLC50 (converted)) of over 100000 nM. For the same compound, the TGI ([29]; MKN-1, read-out: pTGI) was over 100000 nM and the Activity [30] was “Active”.
